A short description of assay [1]: Percent inhibition of [75Se]- selenomethionine incorporation in the protein synthesis assay in bone marrow cell lines at a concentration of 10 E-3. Type of assay: functional, Mus musculus. The procedure, abridged: (§1)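 Protein synthesis in 6×10^5 cells per well (3×10^6 cells/mL), from CD-1 mouse femoral marrow or ip-passaged DBA/2 P388 cells. Medium is Spinner's (10% heat-inactivated FCS for P388). 0.2 μCi L-[75Se]selenomethionine is added with compound, 2 h at 37 °C, 5% CO2, rocked. Cells are harvested and gamma-counted. % inhibition versus control cpm (ethanol controls where used), six replicate wells; puromycin or sparsomycin serves as control.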

The test system of assay [2] is P388. As to the kind of experiment: Percent inhibition of [123I]UdR incorporation in the DNA synthesis assay in P388 cell lines at a concentration of 10 E-3 M. The assay is classed as functional. Particulars: Mus musculus, in the assay text read “[125I]UdR” for “[123I]UdR”. An outline of the steps:
(§2)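 DNA synthesis over 2 h at 37 °C, 5% CO2, on a rocker. Wells hold 6×10^5 cells (3×10^6 cells/mL): femoral marrow from male CD-1 mice, or P388 ascites cells kept by ip passage in DBA/2 mice. Medium is αMEM. Label is 0.1 μCi 125IUdR in 2×10^-5 M FUdR. Cells are harvested and gamma-counted. % inhibition versus control cpm, six replicate wells; ara-C serves as control.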

The subject of assay [3] is P388. As to the kind of experiment: Percent inhibition of [75Se]- selenomethionine incorporation in the protein synthesis assay in P388 cell lines at a concentration of 10 E-3 M. Type of assay: functional. As to conditions: Mus musculus. An outline of the steps:
as §1

The nature of assay [4]: Percent inhibition of [123I]UdR incorporation in the DNA synthesis assay in bone marrow cells at a concentration of 10 e-3 M. Type of assay: functional. Particulars: Mus musculus, Bone element; in the assay text read “[125I]UdR” for “[123I]UdR”. An outline of the steps:
as §2

Assay [5] relates to P815. Nature of the assay: Percent inhibition of [75Se]- selenomethionine incorporation in the protein synthesis assay in P815 cell lines at a concentration of 10 E-3 M. Type of assay: functional. Particulars: Mus musculus. The procedure, abridged:
(§3)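 P815 mastocytoma cells are cultured in complete DMEM and plated at 6×10^5 cells per well in CDMEM. 0.2 μCi L-[75Se]selenomethionine is added with compound, 2 h at 37 °C, 5% CO2, on a rocker. Cells are harvested and gamma-counted. % inhibition is taken versus control cpm (ethanol controls where used), four replicate wells.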

For assay [6], the system named is P388. As to the kind of experiment: Percent inhibition of [75Se]- selenomethionine incorporation in the protein synthesis assay in P388 cell lines at a concentration of 10 E-4 M. The assay is classed as functional. As to conditions: Mus musculus. The procedure, abridged: as §1
In a further assay the test system is Osteoclast-like. As to the kind of experiment: Percent inhibition of [75Se]- selenomethionine incorporation in the protein synthesis assay in bone marrow cell lines at a concentration of 10 E-4. The assay is classed as functional, Mus musculus. An outline of the steps: as §1
Assay [7] deals with P815. As to the kind of experiment: Percent inhibition of [75Se]- selenomethionine incorporation in the protein synthesis assay in P815 cell lines at a concentration of 10 E-4 M. The assay is classed as functional. As to conditions: Mus musculus. An outline of the steps:
as §3

SMILES strings stand for the structures.

As usually defined, the Inhibition is the percentage by which the read-out fell short of the control. High values mean a response far below the control, low ones a response near the control. Broadly, the inhibition is how much of the control response was suppressed. Low readings indicate a weak effect, high ones a strong effect.

`Cc1nc(O)nc(O)c1/C=C/C(=O)NC(CO)Cc1ccc(Br)cc1` (stereo unspecified) showed an Inhibition in assay [1] of 64%. Further, the inhibition at 1000 µM stood at 34% in the assay on P388 [2], 44% in the assay with P388 [3], 15% in assay [4] and 94% with P815 [5].
For `COc1ccc(CCNC(=O)/C=C/c2c(C)nc(O)nc2O)cc1` the same measures were 44%, 2%, 0%, 0% and 0%.
`COc1ccc(CC(CO)NC(=O)/C=C/c2c(C)nc(O)nc2O)cc1` (stereo unspecified): the inhibition at 100 µM with P388 [6] and in the assay on P815 [7] was 0% in each case. In the assay with Osteoclast-like, this compound displayed an Inhibition of 0%.
In turn, `COc1ccc(CNC(=O)CCNC(=O)/C=C/c2c(C)nc(O)nc2O)cc1` registered an Inhibition in assay [1] of 11%. Besides, the values for the inhibition at 1000 µM with P388 [3] and in the assay with P815 [5] were 1% and 0%, respectively.
For `Cc1nc(O)nc(O)c1/C=C/C(=O)NCCC(=O)NCc1ccc(Br)cc1` the same measures were 29%, 23% and 69%.
Take `Nc1ccn([C@@H]2O[C@H](CO)[C@@H](O)[C@@H]2O)c(=O)n1` [CYTARABINE]: the inhibition at 1000 µM (in the assay with P388 [2]; in assay [4]) was 99% in each case.
`Cc1nc(O)nc(O)c1/C=C/C(=O)NC(CO)Cc1ccccc1` (stereo unspecified) gave an Inhibition in assay [1] of 34%. Besides, the inhibition at 1000 µM with P388 [2] amounted to 5%; in the assay with P388 [3], 6%; in assay [4], 0%; with P815 [5] it was 52%.
As to `COc1ccc(C[C@H](N)C(=O)N[C@H]2[C@@H](O)[C@H](n3cnc4c(N(C)C)ncnc43)O[C@@H]2CO)cc1` [PUROMYCIN], the Inhibition in assay [1] came out at 61%. The values for the inhibition at 1000 µM with P388 [3] and in the assay with P815 [5] were 64% and 98%, respectively.
In the case of `Cc1ccc(CC(CO)NC(=O)/C=C/c2c(C)nc(O)nc2O)cc1` (stereo unspecified), in assay [1], the Inhibition stood at 40%. Also, the inhibition at 1000 µM with P388 [2] was found to be 0%; in the assay with P388 [3], 4%; in assay [4], 0%; with P815 [5], 65%.
In assay [1], `Cc1ccc(CCNC(=O)/C=C/c2c(C)nc(O)nc2O)cc1` gave an Inhibition of 35%. Moreover, the inhibition at 1000 µM in the assay on P388 [2] amounted to 0%; with P388 [3] it was 0%; in assay [4], 0%; in the assay on P815 [5], 11%.
The compound `Cc1nc(O)nc(O)c1/C=C/C(=O)NCCc1ccccc1` gave an Inhibition in assay [1] of 34%. The inhibition at 1000 µM with P388 [2] amounted to 9%; with P388 [3], 1%; in assay [4] it was 0%; in the assay with P815 [5] it was 2%.
Regarding `CSC[S@@+]([O-])CC(CO)NC(=O)/C=C/c1c(C)[nH]c(=O)[nH]c1=O` (stereo partly specified) [SPARSOMYCIN], the Inhibition in assay [1] is 29%. This compound also had an inhibition at 1000 µM with P388 [3] of 48%.
For the compound `Cc1nc(O)nc(O)c1/C=C/C(=O)NCCc1ccc(Br)cc1`, in assay [1], the Inhibition stood at 42%. In addition, the inhibition at 1000 µM worked out at 17% in the assay with P388 [2], 27% with P388 [3], 0% in assay [4] and 89% in the assay with P815 [5].

The values above are taken from ChEMBL document CHEMBL1122387, “Synthesis and biological evaluation of sparsomycin analogues” (1983).
